Measurements from ChEMBL document CHEMBL4706631, “Potent and Selective Mitogen-Activated Protein Kinase Kinase 1/2 (MEK1/2) Heterobifunctional Small-molecule Degraders” (J Med Chem, 2020).
Active and inactive are the calls of the source. No cut-off for these calls is given here.

Tests used:
[1] = system: SU-DHL-1; assay: Inhibition of ERK phosphorylation in human SU-DHL-1 cells at 0.3 to 3 uM and incubated for 24 hrs by Western blot analysis; format: cell-based; conditions: dose 0.3-3 µM
In short: (§1)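 H3122 and SU-DHL-1 cells were treated with compounds, and MEK1/2, pMEK and pERK were assessed by Western blot of lysates.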

[2] = system: NCI-H3122; assay: Inhibition of ERK phosphorylation in human NCI-H3122 cells at 0.3 to 3 uM and incubated for 24 hrs by Western blot analysis; format: cell-based; conditions: dose 0.3-3 µM; in short: as §1
[3] = system: NCI-H3122; assay: Antiproliferative activity against human NCI-H3122 cells at 0.014 to 3.33 uM incubated for 3 days by WST8 assay; format: functional, cell-based; conditions: dose 0.014-3.33 µM, time 3.0 day
In short: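 NCI-H3122 cells were exposed to serial compound dilutions for 3 days, with WST-8 live-cell readout. Each concentration was run in triplicate. Student's t-test per concentration versus DMSO.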

[4] = system: HT-29; assay: Inhibition of colony formation in human HT-29 cells at 10 to 100 nM incubated for 10 days by crystal violet staining based assay; format: functional, cell-based; conditions: dose 10-100 nM, time 10.0 day
In short: (§2)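 HT-29 clonogenic assay: cells were exposed to compounds for 10 days, then fixed and stained with crystal violet. Two independent experiments.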

[5] = system: HT-29; assay: Inhibition of ERK phosphorylation in human HT-29 cells at 0.3 to 3 uM incubated for 24 hrs by Western blot analysis; format: cell-based; conditions: dose 0.3-3 µM
[6] = system: HT-29; assay: Effect on global proteome expression in human HT-29 cells at 0.1 uM incubated for 8 hrs by mass spectrometry analysis based global proteome analysis; format: functional, cell-based
In short: (§3)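 HT-29 cells were treated 8 h (0.1% DMSO vehicle) and then lysed in 8 M urea/100 mM Tris pH 8.0 with sonication. Proteins were reduced with 5 mM DTT, alkylated with 15 mM IAA and digested overnight with trypsin (1:100). Peptides were analysed on a 130 min nanoLC gradient by Q Exactive HF-X data-dependent MS (top-20 HCD). Run in duplicate.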

[7] = system: HT-29; assay: Antiproliferative activity against human HT-29 cells incubated for 3 days by WST8 assay; format: functional; conditions: HT-29, 72 h, time 3 day
[8] = system: SK-MEL-28; assay: Antiproliferative activity against human SK-MEL-28 cells incubated for 3 days by WST8 assay; format: functional; conditions: SK-MEL-28, 72 h, time 3 day
[9] = system: HT-29; assay: Inhibition of ERK phosphorylation in human HT-29 cells incubated for 24 hrs by Western blot analysis; format: cell-based
[10] = system: HT-29; assay: Inhibition of ERK phosphorylation in human HT-29 cells at 0.3 uM and further incubated for 8 hrs by Western blot analysis
[11] = system: HT-29; assay: Inhibition of ERK phosphorylation in human HT-29 cells pre-incubated with POMA for 2 hrs followed by compound addition at 0.3 uM and further incubated for 8 hrs by Western blot analysis; format: cell-based
[12] = system: HT-29; assay: Inhibition of ERK phosphorylation in human HT-29 cells pre-incubated with PD0325901 for 2 hrs followed by compound addition at 0.3 uM and further incubated for 8 hrs by Western blot analysis; format: cell-based
[13] = system: HT-29; assay: Inhibition of ERK phosphorylation in human HT-29 cells pre-incubated with MG132 for 2 hrs followed by compound addition at 0.3 uM and further incubated for 8 hrs by Western blot analysis; format: cell-based
[14] = system: HT-29; assay: Inhibition of ERK phosphorylation in human HT-29 cells pre-incubated with MLN4924 for 2 hrs followed by compound addition at 0.3 uM and further incubated for 8 hrs by Western blot analysis; format: cell-based
[15] = system: HT-29; assay: Inhibition of colony formation in human HT-29 cells at 30 to 300 nM incubated for 10 days by crystal violet staining based assay; format: functional, cell-based; conditions: dose 30-300 nM, time 10.0 day; in short: as §2
[16] = system: HT-29; assay: Inhibition of ERK phosphorylation in human HT-29 cells pre-incubated with MLN4924 for 2 hrs followed by compound addition at 0.1 uM and further incubated for 8 hrs by Western blot analysis; format: cell-based
[17] = system: SK-MEL-28; assay: Inhibition of ERK phosphorylation in human SK-MEL-28 cells at 0.0001 to 3 uM incubated for 24 hrs by Western blot analysis; format: cell-based; conditions: dose 0.0001-3 µM
[18] = system: HT-29; assay: Inhibition of ERK phosphorylation in human HT-29 cells pre-incubated with MG-132 for 2 hrs followed by compound addition at 0.1 uM and further incubated for 8 hrs by Western blot analysis; format: cell-based
[19] = system: HT-29; assay: Inhibition of ERK phosphorylation in human HT-29 cells pre-incubated with VH032 for 2 hrs followed by compound addition at 0.1 uM and further incubated for 8 hrs by Western blot analysis; format: cell-based
[20] = system: HT-29; assay: Inhibition of ERK phosphorylation in human HT-29 cells pre-incubated for 2 hrs followed by compound addition at 0.1 uM and further incubated for 8 hrs by Western blot analysis
[21] = Toxicity in Swiss albino mouse assessed as drug tolerability at 50 mg/kg, ip administered as single dose and measured up to 8 hrs; format: organism-based; conditions: in vivo
[22] = Drug level in Swiss albino mouse plasma at 50 mg/kg, ip administered as single dose and measured up to 8 hrs by LC-MS/MS analysis; format: ADME, organism-based; conditions: in vivo
[23] = Toxicity in Swiss albino mouse assessed as induction of adverse events at 50 mg/kg, ip administered as single dose and measured up to 8 hrs; format: organism-based; conditions: in vivo
[24] = Toxicity in Swiss albino mouse assessed as effect on clinical signs at 50 mg/kg, ip administered as single dose and measured up to 8 hrs; format: organism-based; conditions: in vivo
[25] = system: HT-29; assay: Inhibition of ERK phosphorylation in human HT-29 cells pre-incubated with PD0325901 for 2 hrs followed by compound addition at 0.1 uM and further incubated for 8 hrs by Western blot analysis; format: cell-based
[26] = system: HT-29; assay: Effect on global proteome expression in human HT-29 cells at 0.3 uM incubated for 8 hrs by mass spectrometry analysis based global proteome analysis; format: functional, cell-based; in short: as §3
[27] = system: HT-29; assay: Antiproliferative activity against human HT-29 cells at 0.00017 to 10 uM in presence of 100 nM PLX4032 incubated for 3 days by WST-8 assay; format: functional, cell-based; conditions: dose 0.00017-10 µM, time 3.0 day
In short: (§4)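 Cells grown in DMEM, RPMI-1640 or EMEM with 10% FBS and penicillin/streptomycin. They were exposed for 3 days to a dilution series of degrader combined with fixed PLX4032 (100 nM) or ZSTK474 (400 nM). Live-cell signal was read by WST-8. Triplicate points, mean ± SD of three independent experiments. Student's t-test per concentration versus DMSO.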

[28] = system: SK-MEL-28; assay: Antiproliferative activity against human SK-MEL-28 cells at 0.00017 to 10 uM in presence of 100 nM PLX4032 incubated for 3 days by WST-8 assay; format: functional, cell-based; conditions: dose 0.00017-10 µM, time 3.0 day; in short: as §4
[29] = system: HT-29; assay: Antiproliferative activity against human HT-29 cells at 0.00017 to 10 uM in presence of 400 nM ZSTK474 incubated for 3 days by WST-8 assay; format: functional, cell-based; conditions: dose 0.00017-10 µM, time 3.0 day; in short: as §4
[30] = system: SK-MEL-28; assay: Antiproliferative activity against human SK-MEL-28 cells at 0.00017 to 10 uM in presence of 400 nM ZSTK474 incubated for 3 days by WST-8 assay; format: functional, cell-based; conditions: dose 0.00017-10 µM, time 3.0 day; in short: as §4
[31] = system: SU-DHL-1; assay: Antiproliferative activity against human SU-DHL-1 cells incubated for 3 days by WST8 assay; format: functional; conditions: SU-DHL-1, 72 h, time 3 day

For `Cc1ncsc1-c1ccc([C@H](C)NC(=O)[C@H]2C[C@H](O)CN2C(=O)[C@@H](NC(=O)CCCCCCCCCCCNCCCCONC(=O)c2ccc(F)c(F)c2Nc2ccc(I)cc2F)C(C)(C)C)cc1`, the inhibition [1] was “inactive”, the inhibition [2] was “inactive” and the Activity [3] was “inactive”. For the same compound, the inhibition [4] was “inactive”, the inhibition [5] was “inactive” and the Activity [6] was “inactive”.

With `Cc1ncsc1-c1ccc([C@H](C)NC(=O)[C@@H]2C[C@@H](O)CN2C(=O)[C@@H](NC(=O)CCCCCCCCCCNCCCONC(=O)c2ccc(F)c(F)c2Nc2ccc(I)cc2F)C(C)(C)C)cc1` the GI50 [7] was 130 nM and the GI50 [8] was 83 nM.

With `O=C1CCC(N2C(=O)c3ccc(NCCOCCOCCOCCOCCOCCNCCCONC(=O)c4ccc(F)c(F)c4Nc4ccc(I)cc4F)cc3C2=O)C(=O)N1` (stereo not drawn) the inhibition [9] was “Dose-dependent effect”, the inhibition [10] was “inactive” and the inhibition [11] was “inactive”. The inhibition [12] was “Active”, the inhibition [13] was “inactive” and the inhibition [14] was “inactive”. For the same compound, the inhibition [15] was “Active”.

For `Cc1ncsc1-c1ccc([C@H](C)NC(=O)[C@@H]2C[C@@H](O)CN2C(=O)[C@@H](NC(=O)CCCCCCCCCCN(C)CCCONC(=O)c2ccc(F)c(F)c2Nc2ccc(I)cc2F)C(C)(C)C)cc1`, the inhibition [16] was “inactive”, the inhibition [1] was “Active” and the inhibition [2] was “Active”. For the same compound, the inhibition [17] was “Active”, the Activity [3] was “Active” and the inhibition [4] was “Active”. The inhibition [18] was “inactive”, the inhibition [19] was “inactive” and the inhibition [20] was “inactive”. The inhibition [9] was “Dose-dependent effect”, the Activity [21] was “Non-Toxic” and the Drug uptake [22] was “Active”. The Activity [23] was “Non-Toxic”, the Activity [24] was “Non-Toxic” and the inhibition [25] was “Active”.

With `CN1C(=O)CCC(N2C(=O)c3ccc(NCCOCCOCCOCCOCCOCCNCCCONC(=O)c4ccc(F)c(F)c4Nc4ccc(I)cc4F)cc3C2=O)C1=O` (stereo not drawn) the inhibition [5] was “inactive”, the Activity [26] was “inactive” and the inhibition [15] was “inactive”.

In the case of `Cc1ncsc1-c1ccc([C@H](C)NC(=O)[C@@H]2C[C@@H](O)CN2C(=O)[C@@H](NC(=O)CCCCCCCCCCCNCCCCONC(=O)c2ccc(F)c(F)c2Nc2ccc(I)cc2F)C(C)(C)C)cc1`, the inhibition [16] is reported as “inactive”, the inhibition [1] is reported as “Active” and the inhibition [2] is reported as “Active”. The inhibition [17] was “Active”, the Activity [3] was “Active” and the inhibition [4] was “Active”. For the same compound, the inhibition [18] was “inactive”, the inhibition [19] was “inactive” and the inhibition [20] was “inactive”. The inhibition [9] was “Dose-dependent effect”, the Activity [21] was “Non-Toxic” and the Drug uptake [22] was “Active”. The Activity [27] was “Active”, the Activity [23] was “Non-Toxic” and the Activity [28] was “Active”. For the same compound, the Activity [29] was “Active”, the Activity [24] was “Non-Toxic” and the inhibition [25] was “Active”. For the same compound, the Activity [30] was “Active”.

Compound `Cc1ncsc1-c1ccc([C@H](C)NC(=O)[C@@H]2C[C@@H](O)CN2C(=O)[C@@H](NC(=O)COCCOCCOCCNC(=O)CCc2ccc(S(=O)(=O)Nc3cc(C)c(=O)n(C)c3Nc3ccc(I)cc3F)cc2)C(C)(C)C)cc1` has a GI50 [31] of 2400 nM.
